Tests used:
Melanocortin receptor 5 [1] = biological target: T1, Melanocortin receptor 5 (Homo sapiens, UniProt P33032); test: Displacement of [125I]NDP-alpha-MSH from human MC5R expressed in HEK293 cells relative to MT-II; type: cell-based
Outline: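 Binding efficiency was measured on whole HEK293 cells expressing hMC5R, by competition with 125I-NDP-α-MSH. It is the maximum radioligand displacement by the test compound divided by the maximum displacement caused by excess MT-II.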

Melanocortin receptor 4 [2] = biological target: T2, Melanocortin receptor 4 (Homo sapiens, UniProt P32245); test: Activity at human MC4R expressed in HEK293 cells assessed by measuring intracellular cAMP accumulation; type: functional, cell-based
Outline: (§1)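 Whole HEK293 cells expressing the human melanocortin receptor were incubated with ligand, and the cAMP they produced was measured as the read-out of adenylate cyclase activation.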

Melanocortin receptor 3 [3] = biological target: T3, Melanocortin receptor 3 (Homo sapiens, UniProt P41968); test: Displacement of [125I]NDP-alpha-MSH from human MC3R expressed in HEK293 cells; type: cell-based
[4] = biological target: T4, Melanocyte-stimulating hormone receptor (Homo sapiens, UniProt Q01726); test: Activity at human MC1R expressed in HEK293 cells assessed by measuring intracellular cAMP accumulation; type: functional, cell-based; outline: as §1
Target sequence in this assay (Q01726 whole entry): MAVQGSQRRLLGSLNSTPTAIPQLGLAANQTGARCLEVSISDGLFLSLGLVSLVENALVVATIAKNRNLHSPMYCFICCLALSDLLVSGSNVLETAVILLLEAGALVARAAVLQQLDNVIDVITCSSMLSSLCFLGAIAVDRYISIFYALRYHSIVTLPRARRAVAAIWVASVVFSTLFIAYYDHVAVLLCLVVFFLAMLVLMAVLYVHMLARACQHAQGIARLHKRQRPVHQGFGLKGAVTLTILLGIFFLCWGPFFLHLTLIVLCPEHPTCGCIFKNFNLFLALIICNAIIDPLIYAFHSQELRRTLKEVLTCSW

Melanocortin receptor 3 [5] = biological target: T3, Melanocortin receptor 3; test: Activity at human MC3R expressed in HEK293 cells assessed by measuring intracellular cAMP accumulation; type: functional, cell-based; outline: as §1
[6] = biological target: T4, Melanocyte-stimulating hormone receptor; test: Activity at human MC1R expressed in HEK293 cells assessed as activation of adenylate cyclase; type: functional, cell-based; set-up: concentration or dose not given beside the values
Outline: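 Whole HEK293 cells expressing the human melanocortin receptor were incubated with ligand, and the cAMP they produced was measured as the read-out of adenylate cyclase activation. EC50 is the concentration giving 50% of maximal intracellular cAMP accumulation.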
Target sequence in this assay (Q01726 whole entry, looked up): as the sequence (Q01726 whole entry) above

Melanocortin receptor 5 [7] = biological target: T1, Melanocortin receptor 5; test: Activity at human MC5R expressed in HEK293 cells assessed as activation of adenylate cyclase; type: functional, cell-based; set-up: concentration or dose not given beside the values; outline: as §1
Melanocortin receptor 5 [8] = biological target: T1, Melanocortin receptor 5; test: Displacement of [125I]NDP-alpha-MSH from human MC5R expressed in HEK293 cells; type: cell-based
Melanocortin receptor 4 [9] = biological target: T2, Melanocortin receptor 4; test: Displacement of [125I]NDP-alpha-MSH from human MC4R expressed in HEK293 cells; type: cell-based
Melanocortin receptor 4 [10] = biological target: T2, Melanocortin receptor 4; test: Activity at human MC4R expressed in HEK293 cells assessed as activation of adenylate cyclase; type: functional, cell-based; set-up: concentration or dose not given beside the values; outline: as §1
[11] = biological target: T4, Melanocyte-stimulating hormone receptor; test: Displacement of [125I]NDP-alpha-MSH from human MC1R expressed in HEK293 cells; type: cell-based
Target sequence in this assay (Q01726 whole entry): as above

Melanocortin receptor 5 [12] = biological target: T1, Melanocortin receptor 5; test: Activity at human MC5R expressed in HEK293 cells assessed by measuring intracellular cAMP accumulation; type: functional, cell-based; outline: as §1
Melanocortin receptor 3 [13] = biological target: T3, Melanocortin receptor 3; test: Activity at human MC3R expressed in HEK293 cells assessed as activation of adenylate cyclase; type: functional, cell-based; set-up: concentration or dose not given beside the values; outline: as §1
[14] = biological target: T4, Melanocyte-stimulating hormone receptor; test: Displacement of [125I]NDP-alpha-MSH from human MC1R expressed in HEK293 cells relative to MT-II; type: cell-based
Target sequence in this assay (Q01726 whole entry, looked up): as the sequence (Q01726 whole entry) above

T2 sequence (P32245 whole entry): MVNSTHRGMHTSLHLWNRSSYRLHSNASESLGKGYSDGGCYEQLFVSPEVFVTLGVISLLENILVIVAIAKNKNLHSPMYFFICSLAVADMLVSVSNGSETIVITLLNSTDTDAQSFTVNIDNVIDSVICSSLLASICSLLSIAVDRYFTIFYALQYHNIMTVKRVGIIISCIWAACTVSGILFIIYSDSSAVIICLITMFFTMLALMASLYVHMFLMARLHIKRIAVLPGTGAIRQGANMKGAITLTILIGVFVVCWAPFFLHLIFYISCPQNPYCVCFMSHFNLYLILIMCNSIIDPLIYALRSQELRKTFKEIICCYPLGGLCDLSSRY
T1 sequence (P33032 whole entry): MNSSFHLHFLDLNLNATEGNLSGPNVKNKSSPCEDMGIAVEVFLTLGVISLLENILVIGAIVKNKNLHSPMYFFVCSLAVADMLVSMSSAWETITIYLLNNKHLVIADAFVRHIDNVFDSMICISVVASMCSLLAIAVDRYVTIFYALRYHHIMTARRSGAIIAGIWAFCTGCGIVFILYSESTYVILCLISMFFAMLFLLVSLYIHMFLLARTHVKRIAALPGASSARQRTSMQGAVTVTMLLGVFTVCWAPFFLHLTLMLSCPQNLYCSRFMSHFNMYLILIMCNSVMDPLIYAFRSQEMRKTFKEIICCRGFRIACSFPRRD
T3 sequence (P41968 whole entry): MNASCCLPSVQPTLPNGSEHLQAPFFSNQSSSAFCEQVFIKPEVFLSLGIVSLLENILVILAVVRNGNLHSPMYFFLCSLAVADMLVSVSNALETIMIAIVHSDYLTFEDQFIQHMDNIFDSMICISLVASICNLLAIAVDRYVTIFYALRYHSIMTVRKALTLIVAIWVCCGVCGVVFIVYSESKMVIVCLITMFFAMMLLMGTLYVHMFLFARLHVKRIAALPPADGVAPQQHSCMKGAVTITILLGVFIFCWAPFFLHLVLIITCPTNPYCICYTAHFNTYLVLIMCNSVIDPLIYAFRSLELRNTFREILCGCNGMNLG

Activity (Melanocortin receptor 5 [1])	SMILES	EC50 (Melanocortin receptor 4 [2])	IC50 (Melanocortin receptor 3 [3])	EC50 [4]	EC50 (Melanocortin receptor 3 [5])	Activity [6]	Activity (Melanocortin receptor 5 [7])	IC50 (Melanocortin receptor 5 [8])	IC50 (Melanocortin receptor 4 [9])	Activity (Melanocortin receptor 4 [10])	IC50 [11]	EC50 (Melanocortin receptor 5 [12])	Activity (Melanocortin receptor 3 [13])	Activity [14]
65%	O=C(CCc1c[nH]c2ccccc12)NCCCCCC(=O)N1C[C@@H]2CCCN2C[C@@H]1Cc1ccccc1	> 10 µM	> 10 µM	> 10 µM	> 10 µM	0%	0%	0.0004 µM	> 10 µM	0%	> 10 µM	> 10 µM	0%	–
–	O=C(Cc1ccccc1)N1C[C@@H]2CCCN2C[C@@H]1Cc1ccccc1	0.0027 µM	0.35 µM	> 10 µM	> 10 µM	0%	0%	> 10 µM	> 10 µM	30%	0.0022 µM	> 10 µM	0%	80%
50%	O=C(CCC(=O)N1C[C@@H]2CCCN2C[C@@H]1Cc1ccccc1)NCCc1c[nH]c2ccccc12	> 10 µM	> 10 µM	> 10 µM	> 10 µM	0%	0%	0.0005 µM	> 10 µM	0%	> 10 µM	> 10 µM	0%	–
60%	N=C(N)NCCC[C@H](NC(=O)CCc1c[nH]c2ccccc12)C(=O)N1C[C@@H]2CCCN2C[C@@H]1Cc1ccccc1	–	–	–	–	20%	0%	–	–	0%	–	–	0%	–
–	O=C(CCc1c[nH]c2ccccc12)N1C[C@@H]2CCCN2C[C@H]1Cc1ccccc1	> 10 µM	0.0012 µM	> 10 µM	> 10 µM	0%	0%	> 10 µM	> 10 µM	0%	0.004 µM	> 10 µM	0%	50%
60%	O=C(CCC(=O)N1C[C@@H]2CCCN2C[C@H]1Cc1ccccc1)NCCc1c[nH]c2ccccc12	> 10 µM	> 10 µM	> 10 µM	> 10 µM	0%	0%	0.0001 µM	> 10 µM	0%	> 10 µM	> 10 µM	0%	–
–	O=C(Cc1ccccc1)N1C[C@@H]2CCCN2C[C@H]1Cc1ccccc1	> 10 µM	0.005 µM	> 10 µM	> 10 µM	0%	0%	> 10 µM	0.0012 µM	0%	0.0013 µM	> 10 µM	0%	90%
–	NC(N)=NCCC[C@H](NC(=O)CCc1c[nH]c2ccccc12)C(=O)N1C[C@@H]2CCCN2C[C@@H]1Cc1ccccc1	> 10 µM	> 10 µM	> 10 µM	> 10 µM	–	–	0.0001 µM	> 10 µM	–	> 10 µM	> 10 µM	–	–

SMILES	Activity (Melanocortin receptor 5 [1])	EC50 (Melanocortin receptor 4 [2])	IC50 (Melanocortin receptor 3 [3])	EC50 [4]	EC50 (Melanocortin receptor 3 [5])	Activity [6]	Activity (Melanocortin receptor 5 [7])	IC50 (Melanocortin receptor 5 [8])	IC50 (Melanocortin receptor 4 [9])	Activity (Melanocortin receptor 4 [10])	IC50 [11]	EC50 (Melanocortin receptor 5 [12])	Activity (Melanocortin receptor 3 [13])	Activity [14]
O=C(CCc1c[nH]c2ccccc12)N1C[C@@H]2CCCN2C[C@@H]1Cc1ccccc1	50%	> 10 µM	> 10 µM	> 10 µM	> 10 µM	0%	0%	0.0008 µM	> 10 µM	0%	> 10 µM	> 10 µM	0%	–

Source: ChEMBL document CHEMBL1137290, “Design, synthesis, and biological evaluation of a new class of small molecule peptide mimetics targeting the melanocortin receptors” (Bioorg Med Chem Lett, 2006)
